Converted amounts (≈) assume the structure as drawn.

The text below walks through data of ChEMBL document CHEMBL1121953, “Carbon-7 substituted actinomycin D analogues as improved antitumor agents: synthesis and DNA-binding and biological properties” (J Med Chem, 1982).

Data set [1] is filed under the species Homo sapiens. The experiment in a line: (§1) In vitro growth inhibitory activity against human lymphoblastic leukemia cells. Format: functional. Particulars: read-out: ID50 (the source's name). In a few lines: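 CCRF-CEM human lymphoblastic leukemia cells in log-phase growth; compounds dissolved in Me₂SO, final growth medium 1% Me₂SO.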
Data set [2] in a line: In vitro growth inhibitory activity for effect on melting temperature of DNA was determined. The gist of the method:
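DNA thermal denaturation; ΔTm = Tm of DNA-drug complex minus Tm of DNA. Drug 1.4×10⁻⁴ M, DNA (P) 1.4×10⁻³ M in 0.01 M phosphate buffer pH 7.0 with 5×10⁻³ M EDTA and 5% dimethyl sulfoxide.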

Data set [3] can be described thus: Therapeutic Index measured as the MTD/MED ratio compared to that of compound 4. Particulars: read-out: Therapeutic index. The gist of the method:
(§2)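 Therapeutic index is MTD/MED, with ip dosing in 10% dimethyl sulfoxide-saline on a qd 1-4 or q4d 1, 5, 9 schedule. MED is the dose giving a 40% increase in life span over control in P-388-bearing mice. MTD is the LD10 in tumor-free male CDF1 mice (18-23 g) over 21 days, read from a log dose vs. percent mortality plot and averaged over 2-3 experiments.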

A short description of data set [4]: Therapeutic Index measured as the MTD/MED ratio compared to that of compound 3. Particulars: read-out: Therapeutic index. The gist of the method:
as §2

Data set [5] concerns P388. The experiment in a line: Antitumor activity against P-388 lymphocytic leukemia in CDF1 hybrid male mice measured as median survival time (3 mg/kg),ip. The class given is functional, Mus musculus. The gist of the method: (§3)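 Male CDF1 mice (18-23 g) were inoculated ip with 10⁶ P-388 cells on day 0. Drug was given ip in 10% dimethyl sulfoxide-saline on days 1, 5 and 9. Test solutions were kept at 0-4 °C, protected from light, and checked periodically for stability and homogeneity by TLC and HPLC. Read-out was survival, median survival time, increase in life span and tumor-free cures per 7 animals.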

Data set [6] concerns P388. The data set is described as follows: Number of mice with P-388 lymphocytic leukemia cured( 3 mg/kg),ip; 0/7. The class given is functional, Mus musculus. The gist of the method: as §3
Data set [7] deals with P388. The experiment in a line: Antitumor activity against P-388 lymphocytic leukemia in CDF1 hybrid male mice measured as median survival time (0.15 mg/kg),ip. The class given is functional, Mus musculus. The gist of the method:
as §3

Data set [8] concerns P388. The data set is described as follows: Antitumor activity against P-388 lymphocytic leukemia in CDF1 hybrid male mice measured as median survival time (0.3 mg/kg),ip. Format: functional, Mus musculus. The gist of the method:
as §3

Data set [9] relates to P388. The data set is described as follows: Minimum effective dose was determined compared to 7-(2,3-Epoxypropoxy)-actinomycin D against P-388 leukemia in mice(3 days). Format: functional, Mus musculus. Set-up: unit: mg/kg. In a few lines: (§4)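 MED was the dose (mg/kg) giving a 40% increase in life span over control in mice bearing ip P-388 leukemia. Drug was given ip in 10% dimethyl sulfoxide-saline on a q4d 1, 5, 9 (three injections) or qd 1-4 (four injections) schedule.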

Data set [10] deals with P388. The experiment in a line: Number of mice with P-388 lymphocytic leukemia cured.(1.8 mg/kg),ip; 0/7. The class given is functional, Mus musculus.
The test system of data set [11] is P388. The data set is described as follows: Antitumor activity against P-388 lymphocytic leukemia in CDF1 hybrid male mice measured as median survival time ( 0.6 mg/kg),ip. Format: functional, Mus musculus. The gist of the method: as §3
Data set [12] concerns P388. The data set is described as follows: Maximum tolerated dose was determined compared to 7-(2,3-Epoxypropoxy)-actinomycin D against P-388 leukemia in mice(3 days). Format: functional, Mus musculus. In a few lines: (§5)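 Tumor-free male CDF1 mice (18-23 g) received a broad dose range ip in 10% dimethyl sulfoxide-saline, either on days 1, 5, 9 (three injections) or on 4 successive days (qd 1-4). Deaths were recorded over 21 days. MTD was the dose lethal to 10% (LD10), taken from a plot of log dose vs percent mortality. Average of two experiments.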

For data set [13], the system named is P388. The data set is described as follows: Antitumor activity against P-388 lymphocytic leukemia in CDF1 hybrid male mice measured as percent increase in lifespan( 1.8 mg/kg),ip. Format: functional. The note with it: Mus musculus. The gist of the method:
as §3

The species entered for data set [14] is Homo sapiens. Described as §1. Particulars: read-out: ID50 (the source's name). Format: functional. The gist of the method: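 Human CCRF-CEM lymphoblastic leukemia cells were used in log-phase growth. Compounds were dissolved in Me2SO, and the final growth medium contained 1% Me2SO. Test solution homogeneity was checked by TLC and HPLC at each test.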
This is another data set of the same source.

Data set [15] concerns P388. The experiment in a line: Antitumor activity against P-388 lymphocytic leukemia in CDF1 hybrid male mice measured as percent increase in lifespan( 1.2 mg/kg),ip. Particulars: Mus musculus. Format: functional. In a few lines: as §3
Data set [16] relates to P388. The experiment in a line: Antitumor activity against P-388 lymphocytic leukemia in CDF1 hybrid male mice measured as percent increase in lifespan(0.3 mg/kg),ip. The class given is functional, Mus musculus. The gist of the method: as §3
In data set [17] the test system is P388. The data set is described as follows: Minimum effective dose was determined compared to 7-(2,3-Epoxypropoxy)-actinomycin D against P-388 leukemia in mice(4 days). Format: functional, Mus musculus. The gist of the method: as §4
Data set [18] deals with P388. The data set is described as follows: Antitumor activity against P-388 lymphocytic leukemia in CDF1 hybrid male mice measured as median survival time (1.8 mg/kg),ip. The class given is functional, Mus musculus. In a few lines:
as §3

Data set [19] concerns P388. The experiment in a line: Number of mice with P-388 lymphocytic leukemia cured.( 0.3 mg/kg),ip; 0/7. Format: functional, Mus musculus.
Data set [20] relates to P388. The experiment in a line: Number of mice with P-388 lymphocytic leukemia cured(1.2 mg/kg),ip; 0/7. Format: functional, Mus musculus. In a few lines: as §3
Data set [21] deals with P388. The experiment in a line: Antitumor activity against P-388 lymphocytic leukemia in CDF1 hybrid male mice measured as percent increase in lifespan( 3 mg/kg),ip. The class given is functional. The note with it: Mus musculus. The gist of the method:
as §3

Data set [22] deals with P388. The experiment in a line: Antitumor activity against P-388 lymphocytic leukemia in CDF1 hybrid male mice measured as median survival time ( 1.2 mg/kg),ip. The class given is functional, Mus musculus. In a few lines:
as §3

The test system of data set [23] is P388. The experiment in a line: Maximum tolerated dose was determined compared to 7-(2,3-Epoxypropoxy)-actinomycin D against P-388 leukemia in mice(4 days). The class given is functional, Mus musculus. In a few lines: as §5
In data set [24] the test system is P388. The data set is described as follows: Antitumor activity against P-388 lymphocytic leukemia in CDF1 hybrid male mice measured as percent increase in lifespan( 0.15 mg/kg),ip. Format: functional. The note with it: Mus musculus. The gist of the method: as §3
The subject of data set [25] is P388. The data set is described as follows: Number of mice with P-388 lymphocytic leukemia cured(0.15 mg/kg),ip.; 0/7. Format: functional, Mus musculus. The gist of the method: as §3
For data set [26], the system named is P388. The data set is described as follows: Antitumor activity against P-388 lymphocytic leukemia in CDF1 hybrid male mice measured as percent increase in lifespan( 0.6 mg/kg),ip. The class given is functional. The note with it: Mus musculus. The gist of the method:
as §3

The test system of data set [27] is P388. The data set is described as follows: Number of mice with P-388 lymphocytic leukemia cured.( 0.6 mg/kg),ip; 0/7. The class given is functional, Mus musculus.

Consider `CCN(CC)C(=O)c1c2nc3c(C(=O)N(CC)CC)ccc(C)c3oc-2c(C)c(=O)c1N`, for which the IC50 in the data set filed under Homo sapiens [1] is about 10 µg/mL (≈ 22.8 µM). The DNA melting temperature shift (ΔTm) in [2] was 0 °C.

For the compound `Cc1c2oc3c(C)c(OCC4CO4)cc(C(=O)N[C@H]4C(=O)N[C@@H](C(C)C)C(=O)N5CCC[C@H]5C(=O)N(C)CC(=O)N(C)[C@@H](C(C)C)C(=O)O[C@H]4C)c3nc-2c(C(=O)N[C@H]2C(=O)N[C@@H](C(C)C)C(=O)N3CCC[C@H]3C(=O)N(C)CC(=O)N(C)[C@@H](C(C)C)C(=O)O[C@H]2C)c(N)c1=O` (some centres undefined), in data set [2], the DNA melting temperature shift (ΔTm) was 6 °C.

For the compound `Cc1c2oc3c(C)c(OCC(O)CO)cc(C(=O)N[C@H]4C(=O)N[C@@H](C(C)C)C(=O)N5CCC[C@H]5C(=O)N(C)CC(=O)N(C)[C@@H](C(C)C)C(=O)O[C@H]4C)c3nc-2c(C(=O)N[C@H]2C(=O)N[C@@H](C(C)C)C(=O)N3CCC[C@H]3C(=O)N(C)CC(=O)N(C)[C@@H](C(C)C)C(=O)O[C@H]2C)c(N)c1=O` (some centres undefined), in data set [2], the DNA melting temperature shift (ΔTm) turned out to be 5.1 °C.

Take `Cc1c2oc3c(C)c(O)c(N)c(C(=O)N[C@@H]4C(=O)N[C@H](C(C)C)C(=O)N5CCC[C@H]5C(=O)N(C)CC(=O)N(C)[C@@H](C(C)C)C(=O)O[C@@H]4C)c3nc-2c(C(=O)N[C@@H]2C(=O)N[C@H](C(C)C)C(=O)N3CCC[C@H]3C(=O)N(C)CC(=O)N(C)[C@@H](C(C)C)C(=O)O[C@@H]2C)cc1=O` [listing 1 of 2 here]: the selectivity ratio in data set [3] came to 10; in data set [4], 15.

Broadly, the ILS is how much longer treated animals lived than controls. In the case of `Cc1c2oc3c(C)c(O)c(N)c(C(=O)N[C@@H]4C(=O)N[C@H](C(C)C)C(=O)N5CCC[C@H]5C(=O)N(C)CC(=O)N(C)[C@@H](C(C)C)C(=O)O[C@@H]4C)c3nc-2c(C(=O)N[C@@H]2C(=O)N[C@H](C(C)C)C(=O)N3CCC[C@H]3C(=O)N(C)CC(=O)N(C)[C@@H](C(C)C)C(=O)O[C@@H]2C)cc1=O` [listing 2 of 2 here], the MST in the data set with P388 [5] was determined as 15 days; with P388 [7], 12 days; in the data set with P388 [8], 17 days; in the data set on P388 [11] it was 21 days; in the data set on P388 [18] it was 26 days; in the data set on P388 [22], 25 days. The Cure in the data set on P388 [6], with P388 [10], with P388 [19], in the data set with P388 [20], in the data set on P388 [25] and in the data set on P388 [27] was 0 in each case. Moreover, the figures for the MED in the data set with P388 [9] and with P388 [17] were 0.275 and 0.2, respectively. For the same compound, the MTD is reported as 4.2 in the data set with P388 [12] and 2 in the data set with P388 [23]. The compound also registered an ILS at 1.8 mg/kg in the data set on P388 [13] of 136%. The IC50 in the data set filed under Homo sapiens [14] was 0.95 µg/mL (≈ 0.747 µM). Further, the ILS at 1.2 mg/kg in the data set on P388 [15] was 127%. The same compound returned an ILS in the data set on P388 [16] of 55%. The compound further returned an ILS at 3 mg/kg in the data set with P388 [21] of 37%. This compound gave an ILS at 0.15 mg/kg with P388 [24] of 10%. The ILS at 0.6 mg/kg in the data set with P388 [26] came to 89%.
